Experimental findings from PubChem BioAssay are described below.

A short description of assay [1]: Her2 expression decrease, cell viability multiplex – SKBR3 breast tumor cells, AlphaScreen, ATP viability, primary screen (AID 461;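 active = Her2 level under about 52% in both replicate screens, with viability over 70% of control, limit read from the data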;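 as to Her2 level: lower value means less Her2 protein in the cells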;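 as to viability: percent of carrier control wells set as 100% viability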). The note with it: SKBR3 Her2 protein level, 18-24 h, measured here: SKBR3 viability, ATP luminescence, at 10 µM. In general terms: Bead proximity is the source of the signal in Alpha formats.
Assay [2] addresses Receptor tyrosine-protein kinase erbB-2 (Homo sapiens) (UniProt P04626). Described as above. The note with it: 18-24 h, at 10 µM, stronger effect = lower value.
Assay [3] in a line: reduced viability of SK-BR-3 breast cancer cells – cell-based, 24 h, human, pilot screen (AID 572;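 active = viability at or below 10% of carrier control in both of two separate runs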;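 also: compound exposure lasted between 18 and 24 h rather than exactly 24 h; 100% = carrier-treated control wells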). The note with it: SK-BR-3 viability, CellTiter-Glo luminescence, at 10 µM, stronger effect = lower value.
A short description of assay [4]: HUVEC growth inhibition – cell-based, human, primary screen (AID 575;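 active = viability at or below 30% in both replicate assays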;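 also: 100% = median of untreated cell wells with 0.1% DMSO on each plate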). The note with it: HUVEC proliferation, CellTiter-Glo luminescence, 72 h; at 10 µM; stronger effect = lower value. In outline: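 Assay system: Primary human umbilical vein endothelial cells | Quantity: 1250 cells per well | Medium: Supplemented EBM, 2% fetal bovine serum | Detection: CellTiter-Glo luminescence measuring cellular ATP | Read-out: % viability vs DMSO wells | Plate: Collagen-coated 384-well format | Times: 72 h exposure, 37 °C, 5% CO2, 30 min RT equilibration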
Background: In ATP-based viability assays light output follows the ATP content of the culture.

Assay [5] in a line: H69AR cell proliferation blockers – human, duplicate replicates, primary screen (AID 580;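 active = viability at or under a set limit in both replicates, limit being median viability minus 3 SD, cut at about 48% in these data, passing the limit was not always enough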;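 also: 100% = mean luminescence of untreated wells and 0% = no signal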). The note with it: H69AR lung tumor cells viability, ATP luminescence, 72 h; at 10 µM; stronger effect = lower value.
Assay [6] in a line: MRP1 drug-resistance reversers in H69AR cells – cell-based, doxorubicin co-treatment, pilot screen (AID 601). Conditions: CellTiter-Glo, 72 h, at 10 µM; for differential viability (reversal): stronger effect = higher value.
Assay [7] is described as follows: yeast transport mutant growth inhibition pilot in 384-well plates, post-Golgi transport modulator project (AID 636; in the data active = inhibition above about 31%). The note with it: absorbance 615 nm, about 18 h, stronger effect = higher value.
The nature of assay [8]: growth suppression of yeast trafficking mutant, preliminary HTS, modulators of trafficking downstream of Golgi apparatus project, 1536-format plate, OD 615 nm (AID 637; in the data active = inhibition above about 30%). The note with it: yeast transport mutant growth, absorbance 615 nm, 18 h; stronger effect = higher value.
Setting [9] is: H69AR cells + 2 uM doxorubicin, measured here: viability with 2 uM doxorubicin, stronger effect = lower value.
[10] abbreviates: H69AR cells, compound alone cytotoxicity.

Each structure is given as a SMILES string. Calls of active or inactive are those of the source.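 The calls were made as follows, unless noted: active = viability loss from added drug above about 55%, and viability with drug at most 40%, in both replicates (limit read from the data, passing the limit was not always enough); inconclusive = both conditions met in only one replicate; inactive = neither replicate meets both conditions.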

Sequence of Receptor tyrosine-protein kinase erbB-2 (Homo sapiens) (P04626 whole entry, looked up): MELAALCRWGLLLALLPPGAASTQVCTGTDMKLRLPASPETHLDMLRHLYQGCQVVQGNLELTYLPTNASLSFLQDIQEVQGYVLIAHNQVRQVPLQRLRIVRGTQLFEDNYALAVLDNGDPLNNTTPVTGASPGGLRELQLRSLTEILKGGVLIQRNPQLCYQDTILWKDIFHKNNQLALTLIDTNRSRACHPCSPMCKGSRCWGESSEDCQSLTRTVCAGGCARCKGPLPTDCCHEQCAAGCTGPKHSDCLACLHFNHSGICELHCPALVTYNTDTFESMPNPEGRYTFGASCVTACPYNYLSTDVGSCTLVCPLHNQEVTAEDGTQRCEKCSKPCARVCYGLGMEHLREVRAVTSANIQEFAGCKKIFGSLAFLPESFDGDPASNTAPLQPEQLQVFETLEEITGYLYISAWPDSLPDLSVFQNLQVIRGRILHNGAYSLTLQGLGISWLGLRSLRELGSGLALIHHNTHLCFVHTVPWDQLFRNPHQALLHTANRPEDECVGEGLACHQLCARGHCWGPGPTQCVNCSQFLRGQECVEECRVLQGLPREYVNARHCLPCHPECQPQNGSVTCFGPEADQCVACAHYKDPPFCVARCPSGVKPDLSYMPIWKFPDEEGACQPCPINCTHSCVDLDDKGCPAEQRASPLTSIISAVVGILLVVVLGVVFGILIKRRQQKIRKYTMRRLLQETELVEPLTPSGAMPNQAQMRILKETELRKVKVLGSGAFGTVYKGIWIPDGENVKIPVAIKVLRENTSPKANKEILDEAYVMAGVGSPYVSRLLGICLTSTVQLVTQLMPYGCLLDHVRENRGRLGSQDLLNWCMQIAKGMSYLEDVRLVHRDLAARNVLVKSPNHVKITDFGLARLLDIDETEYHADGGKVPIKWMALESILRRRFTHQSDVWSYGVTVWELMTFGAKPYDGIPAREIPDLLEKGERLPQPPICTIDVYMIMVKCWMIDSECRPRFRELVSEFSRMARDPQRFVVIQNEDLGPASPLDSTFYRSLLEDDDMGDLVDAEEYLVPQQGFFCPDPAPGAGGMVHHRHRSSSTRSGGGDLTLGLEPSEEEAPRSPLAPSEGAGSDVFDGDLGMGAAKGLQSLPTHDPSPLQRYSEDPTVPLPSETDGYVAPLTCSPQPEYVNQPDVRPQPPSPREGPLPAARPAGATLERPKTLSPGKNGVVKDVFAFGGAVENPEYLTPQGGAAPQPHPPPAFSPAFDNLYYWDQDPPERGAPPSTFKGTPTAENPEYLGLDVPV

A word on the viability: it is a read-out of living cells in per cent, often relative to untreated cells. For orientation: inhibition means the change of the read-out against control, counted positive when it falls. For the compound `CCN(CC)S(=O)(=O)c1ccc(C(=O)Oc2ccc3c(c2)OCO3)cc1`, the viability in assay [1] is 101%; in assay [3], 101% (inactive); in assay [4], 86.6% (inactive); in assay [5], 90.5% (inactive); in assay [6] (setting [9]), 86.1%; in assay [6] (setting [10]), 90.5%. In addition, in assay [2], the Her2 level was 84% (inactive). Moreover, in assay [6] (H69AR cells + 2 uM doxorubicin), the differential viability (reversal) was 4.36% (inactive). Besides, the inhibition in assay [7] is -5.53% (inactive); in assay [8], -4.13% (inactive).
Consider `CCOc1cc(C(=O)Nc2ccon2)cc(OCC)c1OCC`, for which the viability in assay [1] is 100%; in assay [3], 100% (inactive); in assay [4], 96.8% (inactive); in assay [5] it was 99.4% (inactive); in assay [6] (setting [9]) it was 97.2%; in assay [6] (setting [10]) it was 99.4%. The Her2 level in assay [2] was 110% (inactive). The differential viability (reversal) in assay [6] (H69AR cells + 2 uM doxorubicin) is 2.21% (inactive). Also, the inhibition was -3.03% (inactive) in assay [7] and -1.17% (inactive) in assay [8].
For the compound `CCN1CCN(c2ncnc3c2oc2nc(C)c4c(c23)CC(C)(C)OC4)CC1`, the viability in assay [1] is 91.5%; in assay [3] it was 91.5% (inactive); in assay [4] it was 98.3% (inactive); in assay [5], 97% (inactive); in assay [6] (setting [9]), 98.1%; in assay [6] (setting [10]), 97%. Also, the Her2 level in assay [2] is 122% (inactive). For the same compound, in assay [6] (H69AR cells + 2 uM doxorubicin), the differential viability (reversal) was -1.16% (inactive). The inhibition in assay [7] was -0.78% (inactive); in assay [8], -3.17% (inactive).
Regarding `CCNC(=O)N(C(=O)NCC)n1c(C)nnc1C`, the viability is 100% in assay [1]; 100% (inactive) in assay [3]; 105% (inactive) in assay [4]; 104% (inactive) in assay [5]; 85.3% in assay [6] (setting [9]); 104% in assay [6] (setting [10]). Besides, the Her2 level in assay [2] is 90% (inactive). Further, the differential viability (reversal) in assay [6] (H69AR cells + 2 uM doxorubicin) is 18.7% (inactive). Besides, the inhibition in assay [7] is -5.33% (inactive); in assay [8], 1.48% (inactive).
For the compound `COc1ccc(-c2nnc3ccc(SC(C(C)=O)C(C)=O)nn23)cc1OC`, the viability in assay [1] was 90%; in assay [3], 90% (inactive); in assay [4], 87.8% (inactive); in assay [5] it was 82.9% (inactive); in assay [6] (setting [9]), 78%; in assay [6] (setting [10]) it was 82.9%. Also, the Her2 level in assay [2] was 86.5% (inactive). In addition, the differential viability (reversal) in assay [6] (H69AR cells + 2 uM doxorubicin) is 4.92% (inactive). The figures for the inhibition in assay [7] and in assay [8] were -6.62% (inactive) and 6.17% (inactive), respectively.
As for `O=S(=O)(c1ccc2ccccc2c1)N1CCCCC1`, the viability in assay [1] was 102%; in assay [3] it was 102% (inactive); in assay [4], 78% (inactive); in assay [5] it was 80.8% (inactive); in assay [6] (setting [9]) it was 75.1%; in assay [6] (setting [10]), 80.8%. Besides, the Her2 level in assay [2] was 82.5% (inactive). Also, the differential viability (reversal) in assay [6] (H69AR cells + 2 uM doxorubicin) was 5.72% (inactive). The inhibition is -1.95% (inactive) in assay [7] and -8.67% (inactive) in assay [8].
With `CC(C)Cn1c(-c2ccc(F)cc2)n[nH]c1=S`, the viability in assay [1] is 114%; in assay [3], 114% (inactive); in assay [4], 80% (inactive); in assay [5] it was 88.8% (inactive); in assay [6] (setting [9]) it was 80.7%; in assay [6] (setting [10]), 88.8%. Also, the Her2 level in assay [2] was 98.5% (inactive). The differential viability (reversal) in assay [6] (H69AR cells + 2 uM doxorubicin) was 8.11% (inactive). Moreover, the inhibition in assay [7] was -5% (inactive); in assay [8], -1.33% (inactive).
For the compound `CN=C(Nc1cc(C)nn1-c1ccccc1)c1ccccc1`, the viability in assay [1] is 93%; in assay [3] it was 93% (inactive); in assay [4] it was 86.6% (inactive); in assay [5], 93.6% (inactive); in assay [6] (setting [9]), 97.2%; in assay [6] (setting [10]), 93.6%. Moreover, the Her2 level in assay [2] was 95.5% (inactive). Besides, the differential viability (reversal) in assay [6] (H69AR cells + 2 uM doxorubicin) was -3.59% (inactive). The inhibition is -2% (inactive) in assay [7] and -3.55% (inactive) in assay [8].
For `COc1ccc(N2CCN(Cc3nc(-c4ccc(Cl)cc4Cl)no3)CC2)cc1`, the viability in assay [1] is 117%; in assay [3] it was 117% (inactive); in assay [4], 70.5% (inactive); in assay [5], 91.5% (inactive); in assay [6] (setting [9]) it was 82.2%; in assay [6] (setting [10]) it was 91.5%. Further, the Her2 level in assay [2] was 83.5% (inactive). Further, the differential viability (reversal) in assay [6] (H69AR cells + 2 uM doxorubicin) is 9.36% (inactive). For the same compound, the inhibition in assay [7] is -4.68% (inactive); in assay [8] it was -5.57% (inactive).
Turning to `O=C1CN=C(Nc2cccc(C(F)(F)F)c2)N1C1CCCC1`, the viability in assay [1] is 97%; in assay [3], 97% (inactive); in assay [4] it was 101% (inactive); in assay [5], 82.5% (inactive); in assay [6] (setting [9]) it was 97.7%; in assay [6] (setting [10]), 82.5%. The Her2 level in assay [2] was 119% (inactive). Besides, the differential viability (reversal) in assay [6] (H69AR cells + 2 uM doxorubicin) is -15.2% (inactive). For the same compound, the inhibition in assay [7] was -3.33% (inactive); in assay [8], -1.8% (inactive).
For the compound `O=C(COC(=O)C1CCN(S(=O)(=O)c2cccs2)CC1)c1cc2ccccc2o1`, the viability in assay [1] is 104%; in assay [3], 104% (inactive); in assay [4], 91.9% (inactive); in assay [5], 96.2% (inactive); in assay [6] (setting [9]), 93.8%; in assay [6] (setting [10]), 96.2%. In addition, the Her2 level in assay [2] is 83% (inactive). Moreover, in assay [6] (H69AR cells + 2 uM doxorubicin), the differential viability (reversal) was 2.38% (inactive). The inhibition in assay [7] was -2.19% (inactive); in assay [8], -0.63% (inactive).
As for `O=C(Cc1c(F)cccc1Cl)Nc1ccncc1`, the viability in assay [1] is 92%; in assay [3], 92% (inactive); in assay [4], 97.5% (inactive); in assay [5], 86.4% (inactive); in assay [6] (setting [9]), 91.9%; in assay [6] (setting [10]) it was 86.4%. For the same compound, in assay [2], the Her2 level was 91.5% (inactive). Further, the differential viability (reversal) in assay [6] (H69AR cells + 2 uM doxorubicin) is -5.46% (inactive). The inhibition in assay [7] was -5.2% (inactive); in assay [8], -0.48% (inactive).
Consider `CCOC(=O)CC(=O)Nc1c(C)cc(C)cc1C`, for which the viability is 94.5% in assay [1]; 94.5% (inactive) in assay [3]; 85% (inactive) in assay [4]; 102% (inactive) in assay [5]; 91.8% in assay [6] (setting [9]); 102% in assay [6] (setting [10]). In assay [2], the Her2 level is 90.5% (inactive). The differential viability (reversal) in assay [6] (H69AR cells + 2 uM doxorubicin) was 10.3% (inactive). In addition, the inhibition was 2.57% (inactive) in assay [7] and -2.95% (inactive) in assay [8].
In the case of `O=S(=O)(NCCc1csc(-c2ccccc2)n1)c1ccc2c(c1)OCCO2`, the viability in assay [1] was 103%; in assay [3], 103% (inactive); in assay [4] it was 101% (inactive); in assay [5] it was 93.6% (inactive); in assay [6] (setting [9]) it was 89%; in assay [6] (setting [10]) it was 93.6%. Also, the Her2 level in assay [2] is 76% (inactive). For the same compound, the differential viability (reversal) in assay [6] (H69AR cells + 2 uM doxorubicin) was 4.63% (inactive). In addition, the inhibition in assay [7] is -1.97% (inactive); in assay [8] it was 4.59% (inactive).
For `Nc1scc(-c2ccncc2)c1Cl`, the viability was 90.5% in assay [1]; 90.5% (inactive) in assay [3]; 83.5% (inactive) in assay [4]; 96.2% (inactive) in assay [5]; 87.7% in assay [6] (setting [9]); 96.2% in assay [6] (setting [10]). Besides, in assay [2], the Her2 level is 77.5% (inactive). Also, the differential viability (reversal) in assay [6] (H69AR cells + 2 uM doxorubicin) is 8.54% (inactive). Moreover, the inhibition is -5.07% (inactive) in assay [7] and -3.49% (inactive) in assay [8].
`O=C(CCCCCn1c(SCc2ccncc2)nc2ccccc2c1=O)NCc1ccco1`: the viability in assay [1] was 80.5%; in assay [3] it was 80.5% (inactive); in assay [4], 96.9% (inactive); in assay [5], 74.6% (inactive); in assay [6] (setting [9]), 87.6%; in assay [6] (setting [10]), 74.6%. In addition, the Her2 level in assay [2] is 70.5% (inactive). The differential viability (reversal) in assay [6] (H69AR cells + 2 uM doxorubicin) is -13% (inactive). Besides, the results for the inhibition in assay [7] and in assay [8] were -1.18% (inactive) and -5.71% (inactive), respectively.
